# Experimental data taken from ChEMBL document CHEMBL1166015, “Design, synthesis, and docking of highly hypolipidemic agents: Schizosaccharomyces pombe as a new model for evaluating alpha-asarone-based HMG-CoA reductase inhibitors” (Bioorg Med Chem, 2010).
# What was measured:
# [1] = target: T1, 3-hydroxy-3-methylglutaryl-coenzyme A reductase (Schizosaccharomyces pombe 972h-, UniProt Q10283); assay: Inhibition of Schizosaccharomyces pombe HMG-CoA reductase by spectrophotometry
# T1 sequence (Q10283 whole entry): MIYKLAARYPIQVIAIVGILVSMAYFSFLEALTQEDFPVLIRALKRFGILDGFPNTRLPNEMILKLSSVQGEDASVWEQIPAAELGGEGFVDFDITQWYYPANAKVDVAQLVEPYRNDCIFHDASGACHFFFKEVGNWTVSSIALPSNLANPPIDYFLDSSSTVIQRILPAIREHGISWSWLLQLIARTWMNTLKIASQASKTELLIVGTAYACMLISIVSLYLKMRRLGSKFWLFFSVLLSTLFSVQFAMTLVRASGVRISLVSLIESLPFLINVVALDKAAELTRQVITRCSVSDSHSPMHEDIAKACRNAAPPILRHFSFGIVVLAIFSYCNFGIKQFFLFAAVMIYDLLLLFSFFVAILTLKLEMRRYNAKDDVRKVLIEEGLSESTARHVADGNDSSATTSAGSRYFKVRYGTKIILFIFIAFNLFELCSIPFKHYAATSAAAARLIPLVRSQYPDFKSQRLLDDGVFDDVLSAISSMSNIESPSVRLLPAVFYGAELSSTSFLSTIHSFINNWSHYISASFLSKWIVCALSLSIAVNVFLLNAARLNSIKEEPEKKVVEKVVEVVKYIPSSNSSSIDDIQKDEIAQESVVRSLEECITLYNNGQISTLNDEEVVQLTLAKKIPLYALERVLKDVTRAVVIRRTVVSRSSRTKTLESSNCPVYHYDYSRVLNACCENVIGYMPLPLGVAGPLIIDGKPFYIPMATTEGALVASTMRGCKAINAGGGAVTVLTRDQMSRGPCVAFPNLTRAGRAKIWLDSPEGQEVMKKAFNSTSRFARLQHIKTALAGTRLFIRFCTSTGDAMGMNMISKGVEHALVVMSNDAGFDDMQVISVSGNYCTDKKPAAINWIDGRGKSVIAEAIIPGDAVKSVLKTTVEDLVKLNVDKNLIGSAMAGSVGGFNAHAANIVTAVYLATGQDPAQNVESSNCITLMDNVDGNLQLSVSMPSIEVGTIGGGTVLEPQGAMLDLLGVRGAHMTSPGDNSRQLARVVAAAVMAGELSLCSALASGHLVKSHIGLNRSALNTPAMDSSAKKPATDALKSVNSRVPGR
# Summary of the method: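 Membrane HMGR partially purified from S. pombe 972 h (YPD, 28 °C, 48 h) via centrifugation, Triton X-100 solubilization, 65 °C heat step, ammonium sulfate and calcium phosphate gel. Enzyme activated 37 °C 30 min, pre-incubated with compound (DMSO stocks 1–5 mM) 30 min at 37 °C. Assay: 200 µg enzyme, 0.13 mM HMG-CoA, 50 mM Tris-HCl pH 7.5; started with 0.13 mM NADPH; A340 decrease over 2 min; triplicate; IC50 derived.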
# [2] = system: Mus musculus; assay: Hypolipidemic activity in ICR mouse assessed as decrease in Tyloxapol-induced LDL-cholesterol level at 50 mg/kg, ip administered 1 hr before Tyloxapol challenge and 22, 48 hrs after Tyloxapol challenge measured after 22 hrs relative to control; format: functional; set-up: scale not given: the % may be the effect or the level left; conditions: route oral, in the assay text read “po administered” for “ip administered”
# Summary of the method: (§1)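 Male ICR mice (24–27 g), groups of six. Hyperlipidemia induced by ip Tyloxapol (Triton WR 1339) 400 mg/kg in water. Drug given at 5 mL/kg 1 h before and 22 and 48 h after injection; vehicle controls. Blood drawn 22 h post-injection by periorbital bleeding. Serum total cholesterol, HDL-C and triglycerides measured on an automatic analyzer; LDL-C by the Friedewald equation. Values are % of the Tyloxapol group, mean ± SE.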
# [3] = system: Mus musculus; assay: Hypolipidemic activity in high cholesterol diet fed ICR mouse assessed as reduction of LDL cholesterol level at 100 mg/kg/day, po after 12 hrs of last cholesterol challenge relative to control; set-up: scale not given: the % may be the effect or the level left
# [4] = system: Mus musculus; assay: Hypolipidemic activity in ICR mouse assessed as decrease in Tyloxapol-induced total cholesterol level at 50 mg/kg, ip administered 1 hr before Tyloxapol challenge and 22, 48 hrs after Tyloxapol challenge measured after 22 hrs relative to control; format: functional; set-up: scale not given: the % may be the effect or the level left; conditions: route oral, in the assay text read “po administered” for “ip administered”; summary of the method: as §1
# [5] = system: Mus musculus; assay: Hypolipidemic activity in ICR mouse assessed as decrease in Tyloxapol-induced total cholesterol level at 100 mg/kg, ip administered 1 hr before Tyloxapol challenge and 22, 48 hrs after Tyloxapol challenge measured after 22 hrs relative to control; format: functional; set-up: scale not given: the % may be the effect or the level left; conditions: route oral, in the assay text read “po administered” for “ip administered”; summary of the method: as §1
# [6] = system: Mus musculus; assay: Hypolipidemic activity in ICR mouse assessed as decrease in Tyloxapol-induced HDL-cholesterol level at 100 mg/kg, ip administered 1 hr before Tyloxapol challenge and 22, 48 hrs after Tyloxapol challenge measured after 22 hrs relative to control; format: functional; set-up: scale not given: the % may be the effect or the level left; conditions: route intraperitoneal; summary of the method: as §1
# [7] = system: Mus musculus; assay: Hypolipidemic activity in high cholesterol diet fed ICR mouse assessed as reduction of LDL cholesterol level at 50 mg/kg/day, po after 12 hrs of last cholesterol challenge relative to control; set-up: scale not given: the % may be the effect or the level left
# [8] = system: Mus musculus; assay: Hypolipidemic activity in ICR mouse assessed as decrease in Tyloxapol-induced triglyceride level at 50 mg/kg, ip administered 1 hr before Tyloxapol challenge and 22, 48 hrs after Tyloxapol challenge measured after 22 hrs relative to control; format: functional; set-up: scale not given: the % may be the effect or the level left; conditions: route intraperitoneal; summary of the method: as §1
# [9] = system: Mus musculus; assay: Hypolipidemic activity in high cholesterol diet fed ICR mouse assessed as reduction of total cholesterol level at 50 mg/kg, ip after 12 hrs of last cholesterol challenge relative to control; format: functional; set-up: scale not given: the % may be the effect or the level left; conditions: route intraperitoneal
# Summary of the method: (§2)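 Male ICR mice (24–27 g), six per group, were fed a high-cholesterol diet ad libitum for 6 days (1.0% cholesterol, 0.5% sodium cholate, 5% butter, 30% sucrose, 10% casein, 53.5% chow). Basal-diet mice served as controls. Dosing was 5 mL/kg and solutions were made fresh. Mice were fasted 12 h before sacrifice and bled periorbitally. Serum TC, HDL-C and TG were read on an analyzer, with LDL-C by Friedewald.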
# [10] = system: Mus musculus; assay: Hypolipidemic activity in ICR mouse assessed as decrease in Tyloxapol-induced HDL-cholesterol level at 50 mg/kg, ip administered 1 hr before Tyloxapol challenge and 22, 48 hrs after Tyloxapol challenge measured after 22 hrs relative to control; format: functional; set-up: scale not given: the % may be the effect or the level left; conditions: route oral, in the assay text read “po administered” for “ip administered”; summary of the method: as §1
# [11] = system: Mus musculus; assay: Hypolipidemic activity in ICR mouse assessed as decrease in Tyloxapol-induced LDL-cholesterol level at 100 mg/kg, ip administered 1 hr before Tyloxapol challenge and 22, 48 hrs after Tyloxapol challenge measured after 22 hrs relative to control; format: functional; set-up: scale not given: the % may be the effect or the level left; conditions: route oral, in the assay text read “po administered” for “ip administered”; summary of the method: as §1
# [12] = system: Mus musculus; assay: Hypolipidemic activity in high cholesterol diet fed ICR mouse assessed as reduction of HDL cholesterol level at 100 mg/kg/day, po after 12 hrs of last cholesterol challenge relative to control; set-up: scale not given: the % may be the effect or the level left
# [13] = system: Mus musculus; assay: Hypolipidemic activity in high cholesterol diet fed ICR mouse assessed as reduction of HDL cholesterol level at 50 mg/kg/day, po after 12 hrs of last cholesterol challenge relative to control; set-up: scale not given: the % may be the effect or the level left
# [14] = system: Mus musculus; assay: Hypolipidemic activity in ICR mouse assessed as decrease in Tyloxapol-induced triglyceride level at 100 mg/kg, ip administered 1 hr before Tyloxapol challenge and 22, 48 hrs after Tyloxapol challenge measured after 22 hrs relative to control; format: functional; set-up: scale not given: the % may be the effect or the level left; conditions: route intraperitoneal; summary of the method: as §1
# [15] = system: Mus musculus; assay: Hypolipidemic activity in high cholesterol diet fed ICR mouse assessed as reduction of triglyceride level at 50 mg/kg/day, po after 12 hrs of last cholesterol challenge relative to control; set-up: scale not given: the % may be the effect or the level left
# [16] = system: Mus musculus; assay: Hypolipidemic activity in high cholesterol diet fed ICR mouse assessed as reduction of triglyceride level at 100 mg/kg/day, po after 12 hrs of last cholesterol challenge relative to control; set-up: scale not given: the % may be the effect or the level left
# [17] = system: Mus musculus; assay: Hypolipidemic activity in high cholesterol diet fed ICR mouse assessed as reduction of total cholesterol level at 100 mg/kg/day, ip after 12 hrs of last cholesterol challenge relative to control; format: functional; set-up: scale not given: the % may be the effect or the level left; conditions: route intraperitoneal; summary of the method: as §2
IC50 ([1]; read-out: IC50),Compound,Activity [2],Activity [3],Activity [4],Activity [5],Activity [6],Activity [7],Activity [8],Activity [9],Activity [10],Activity [11],Activity [12],Activity [13],Activity [14],Activity [15],Activity [16],Activity [17],further results
153 µM,CCC(O)c1cc(OC)c(OC)cc1N (stereo not given),,,,,,,,,,,,,,,,,
92.9 µM,CCCc1cc(OC)c(OCC(=O)OC)cc1N,-24.22%,-31.54%,-69.1%,-59.67%,-26.23%,-41.1%,-15.45%,-41.4%,-11.21%,-37.31%,-39.58%,-36.04%,-22.14%,-12.22%,-24.98%,-49.47%,
219 µM,CCCCc1cc(OC)c(OC)cc1OC,,,,,,,,,,,,,,,,,
66.5 µM,CCCc1cc(OC)c(OCC(=O)OC)cc1O,-28.94%,-41.81%,-68.32%,-68.42%,-25.03%,-28.88%,-38.63%,-53.34%,-29.15%,-23.15%,-13.45%,-18.89%,-47.07%,-68.42%,-55.91%,-74.14%,
156 µM,C=CCc1ccc(OCC(=O)OCC)c(OC)c1,,,,,,,,,,,,,,,,,
73.6 µM,CCCc1cc(OC)c(OC)cc1O,-66.67%,-22.77%,-76.85%,-55.75%,-37.36%,-60.81%,-60.69%,-59.76%,-38.67%,-35.05%,-23.07%,-72.01%,-14.84%,-62.42%,-38.38%,-24.12%,

# The next lines start with the compound.
Compound,IC50 ([1]; read-out: IC50),Activity [2],Activity [3],Activity [4],Activity [5],Activity [6],Activity [7],Activity [8],Activity [9],Activity [10],Activity [11],Activity [12],Activity [13],Activity [14],Activity [15],Activity [16],Activity [17],further results
CCc1ccccc1OCC(=O)OC,506 µM,,,,,,,,,,,,,,,,,
C=CCc1ccc(OCC(=O)O)c(OC)c1,73.4 µM,,,,,,,,,,,,,,,,,
C=CCc1ccc(OCCNC(=O)c2cccc(Cl)c2)c(OC)c1,239 µM,,,,,,,,,,,,,,,,,
CCCc1cc(OC)c(OCC(=O)OC)cc1[N+](=O)[O-],,-45.69%,-16.76%,-68.64%,-60.1%,-25.81%,-21.13%,-11.99%,-48.64%,-23.15%,-33.33%,-11.43%,-11.36%,-19.91%,-41.98%,-28.78%,-39.51%,
CCOC(=O)COc1cccc(C(C)=O)c1,,,,,,,,,,,,,,,,,,IC50 [1]: Not Active
CCC(C)(C)C(=O)O[C@H]1C[C@@H](C)C=C2C=C[C@H](C)[C@H](CC[C@@H]3C[C@@H](O)CC(=O)O3)[C@H]21 [SIMVASTATIN],95.2 µM,,,,,,,,,,,,,,,,,
